Published values collected from several papers.
Compare with care: the assays were run in different laboratories.
Target: Platelet-derived growth factor receptor beta (PDGFRB, Homo sapiens, UniProt P09619)

O=C(NCCCN1CCOCC1)c1ccc(Nc2nccc(-c3cc4ccccc4s3)n2)cc1
remaining binding (binding, competition with immobilised ligand; 1 µM): 13%

CC1CCCN1c1nccc(-c2cnn3ncccc23)n1 (stereo not shown)
remaining binding (binding; 1 µM): 100%

CCOCCn1cc(C(=O)Nc2ccc(-n3nc(-c4cccnc4)cc3C(F)(F)F)cn2)ccc1=O
remaining binding (cell-free assay, competition with immobilised ligand; 1 µM): 88%

COc1ccnn2ncc(-c3ccnc(N(C)C)n3)c12
remaining binding (binding; 1 µM): 100%

Cc1nccc(COC(=O)N2C[C@@H]3[C@@H](CNC(=O)c4ccc5[nH]nnc5c4)[C@@H]3C2)n1
remaining binding (cell-free assay, competition with immobilised ligand; 1 µM): 84%

CN(C)c1nccc(-c2cnc3ncccn23)n1
remaining binding (binding; 1 µM): 90%

COc1cnc(Nc2cccc(S(N)(=O)=O)c2)nc1N1CCN(c2ccccc2)CC1
remaining binding (binding, competition with immobilised ligand; 1 µM): 87%

O=C(NCC1CCOCC1)c1n[nH]cc1NC(=O)c1c(F)cccc1F
remaining binding (binding, competition with immobilised ligand; 1 µM): 99%

Nc1ncc2c(n1)-c1c([nH]c3ccc(C#CC4CC4)cc13)CCCC2
remaining binding (binding, competition with immobilised ligand; 1 µM): 100%

COc1ccc2c(c1)O[C@@H](c1ccc(OC)c(OC)c1)C[C@H]2NC(=O)C1(c2ccc3c(c2)OC(F)(F)O3)CC1
remaining binding (cell-free assay, competition with immobilised ligand; 1 µM): 100%

O=C(c1ccc(Nc2ncc(Cl)c(-c3ccc(Cl)s3)n2)cc1)N1CCC(N2CCCC2)CC1
remaining binding (binding, competition with immobilised ligand; 1 µM): 0%

N[C@@H]1CCN(c2nccc(-c3cnn4ncccc34)n2)C1
remaining binding (binding; 1 µM): 100%

N#Cc1ccccc1CSc1nnc2c(n1)[nH]c1ccccc12
remaining binding (binding, competition with immobilised ligand; 10 µM): 91%

C[C@@H]1CN(c2ccc3ncc(-c4ccc5[nH]nc(C6CC6)c5c4)n3n2)C[C@H](C)O1
remaining binding (binding, competition with immobilised ligand; 50 nM): 87%

COCCOc1nc(-c2ccc(Cl)nc2)nc2c1CN(C(=O)c1ncn3ccccc13)CC2
remaining binding (cell-free assay, competition with immobilised ligand; 0.1 µM): 100%

CN(C)c1ncc(F)c(-c2cnn3ncccc23)n1
remaining binding (binding; 1 µM): 100%

COc1ncc2cc3ccccc3nc2c1C#N
remaining binding (cell-free assay, competition with immobilised ligand; 5 µM): 97%

N#CC1(c2ccccn2)CCN(Cc2cc(C(=O)N3CCCC3)c(=O)n3ccccc23)CC1
remaining binding (cell-free assay, competition with immobilised ligand; 1 µM): 86%

CCN1CCN(Cc2ccc(C(=O)Nc3ccc(C)c(Oc4ccc5c(c4)CC(=O)N5)c3)cc2C(F)(F)F)CC1
remaining binding (binding, competition with immobilised ligand; 1 µM): 0.85%

CCC(=N\O)/C(C)=C/c1ccc(F)cc1
remaining binding (cell-free assay, competition with immobilised ligand; 1 µM): 100%

O=C(c1ccc(Nc2nccc(-c3cc4ccccc4s3)n2)cc1)N1CCC(N2CCCC2)CC1
remaining binding (binding, competition with immobilised ligand; 1 µM): 11%

Cc1cc(-n2nc(Cc3cc(F)cc(C(F)(F)F)c3)nc2C)ccc1C(N)=O
remaining binding (cell-free assay, competition with immobilised ligand; 1 µM): 98%

C[C@@H]1CCN(c2nccc(-c3cnn4ncccc34)n2)C1
remaining binding (binding; 1 µM): 100%

COc1cnc(Nc2cccc(S(N)(=O)=O)c2)nc1N1CCN(c2ccccc2)C(=O)C1
remaining binding (binding, competition with immobilised ligand; 1 µM): 94%

FC(F)(F)c1ccc2c(c1)nc(-c1cccnc1)n2C1CC1
remaining binding (cell-free assay, competition with immobilised ligand; 1 µM): 100%
